As usually defined, the IC50 is the concentration needed to halve the response being measured. High values mean a need for much substance, low ones inhibition by little substance. For orientation: Cmax means the maximum level reached in the sampled fluid or tissue. The term Tmax denotes the time from dosing to the highest level. In general, AUC(0-t) refers to the area under the concentration-time curve up to a stated or last time point.

The species named for series [1] is Homo sapiens. The series can be described thus: Ratio of IC50 for Mer (unknown origin) to IC50 for Axl (unknown origin).
The target in series [2] is T1, Tyrosine-protein kinase receptor UFO (Mus musculus, UniProt Q00993).
T1 sequence (Q00993 whole entry): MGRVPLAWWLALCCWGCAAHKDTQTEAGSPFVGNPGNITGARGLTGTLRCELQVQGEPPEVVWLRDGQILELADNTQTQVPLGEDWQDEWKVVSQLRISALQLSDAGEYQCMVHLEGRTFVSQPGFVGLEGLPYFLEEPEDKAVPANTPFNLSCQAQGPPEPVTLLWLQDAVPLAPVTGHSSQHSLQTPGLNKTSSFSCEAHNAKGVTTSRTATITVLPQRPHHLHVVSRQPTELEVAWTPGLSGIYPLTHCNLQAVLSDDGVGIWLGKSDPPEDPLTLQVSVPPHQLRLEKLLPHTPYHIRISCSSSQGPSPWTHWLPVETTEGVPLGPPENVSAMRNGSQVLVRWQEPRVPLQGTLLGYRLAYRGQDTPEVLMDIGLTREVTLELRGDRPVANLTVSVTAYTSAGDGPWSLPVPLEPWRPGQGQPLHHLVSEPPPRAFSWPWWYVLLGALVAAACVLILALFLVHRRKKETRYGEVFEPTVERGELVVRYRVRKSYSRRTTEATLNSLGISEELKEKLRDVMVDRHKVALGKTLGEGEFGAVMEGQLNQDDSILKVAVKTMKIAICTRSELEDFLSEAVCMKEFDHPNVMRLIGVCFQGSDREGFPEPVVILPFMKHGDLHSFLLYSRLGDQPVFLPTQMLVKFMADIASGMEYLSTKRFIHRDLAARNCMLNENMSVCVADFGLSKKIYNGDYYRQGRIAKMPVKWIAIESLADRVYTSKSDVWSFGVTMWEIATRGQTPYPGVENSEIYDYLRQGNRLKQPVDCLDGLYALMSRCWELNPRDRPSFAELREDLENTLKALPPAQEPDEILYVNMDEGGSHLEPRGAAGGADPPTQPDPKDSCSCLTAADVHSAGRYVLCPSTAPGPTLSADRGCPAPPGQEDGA
The series can be described thus: Inhibition of Axl in mouse BaF3 cells. The class given is cell-based.

Series [3] is described as follows: Permeability of compound by PAMPA assay. The class given is ADME. To be noted: read-out: permeability. (The PAMPA barrier holds no transporters, so it reflects passive diffusion.)
A short description of series [4]: Metabolic stability in human liver microsomes assessed as residual ratio at 0.1 uM for 30 mins. The class given is ADME, Microsome. To be noted: read-out: Stabilty. In a few lines:
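Compound incubated at 0.1 µM for 30 min with human or mouse liver microsomes. Residual ratio of parent determined afterwards.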
In general terms: Microsomes from liver hold many membrane-bound enzymes, among them those of drug oxidation.

The target of series [5] is T2, CYP1A2 (Homo sapiens, UniProt P05177).
T2 sequence (P05177 whole entry): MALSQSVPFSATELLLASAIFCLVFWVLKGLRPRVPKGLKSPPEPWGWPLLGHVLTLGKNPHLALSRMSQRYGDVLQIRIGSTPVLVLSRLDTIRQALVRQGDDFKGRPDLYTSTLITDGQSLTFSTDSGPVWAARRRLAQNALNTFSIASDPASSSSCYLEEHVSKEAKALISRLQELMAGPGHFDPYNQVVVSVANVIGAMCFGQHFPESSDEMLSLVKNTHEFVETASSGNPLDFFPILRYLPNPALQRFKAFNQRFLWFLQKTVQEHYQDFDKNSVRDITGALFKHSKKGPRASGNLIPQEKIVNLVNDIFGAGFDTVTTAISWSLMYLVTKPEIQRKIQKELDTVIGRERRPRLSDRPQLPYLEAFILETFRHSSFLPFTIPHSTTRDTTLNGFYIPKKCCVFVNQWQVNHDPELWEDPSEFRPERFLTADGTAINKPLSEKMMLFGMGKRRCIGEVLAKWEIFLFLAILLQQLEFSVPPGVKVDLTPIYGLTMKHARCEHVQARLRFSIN
Nature of the series: Time dependent inhibition of CYP1A2 in human liver microsomes assessed as enzyme remaining activity using cocktail of probe CYP as substrate at 50 uM. Format: ADME. The conditions noted are these: probe cocktail of CYP probe substrates, read-out: Activity. In a few lines: (§1)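 Time-dependent CYP inhibition in human liver microsomes, with test compound at 50 µM and a cocktail of probe CYP substrates.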

The target of series [6] is T3, CYP2C8 (Homo sapiens, UniProt P10632).
T3 sequence (P10632 whole entry): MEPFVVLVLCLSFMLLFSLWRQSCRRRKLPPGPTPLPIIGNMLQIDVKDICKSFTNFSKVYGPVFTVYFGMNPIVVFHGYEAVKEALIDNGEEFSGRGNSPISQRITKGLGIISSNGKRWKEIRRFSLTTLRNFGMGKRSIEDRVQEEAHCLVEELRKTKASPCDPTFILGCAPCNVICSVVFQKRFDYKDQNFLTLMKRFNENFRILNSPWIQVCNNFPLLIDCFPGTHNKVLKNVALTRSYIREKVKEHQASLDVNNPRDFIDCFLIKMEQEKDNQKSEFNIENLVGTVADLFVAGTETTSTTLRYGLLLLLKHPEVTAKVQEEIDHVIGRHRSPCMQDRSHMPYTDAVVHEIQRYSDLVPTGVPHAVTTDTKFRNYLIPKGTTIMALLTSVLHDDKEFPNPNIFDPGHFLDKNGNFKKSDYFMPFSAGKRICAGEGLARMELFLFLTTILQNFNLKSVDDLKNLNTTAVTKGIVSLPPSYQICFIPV
The series can be described thus: Time dependent inhibition of CYP2C8 in human liver microsomes assessed as enzyme remaining activity using cocktail of probe CYP as substrate at 50 uM. Format: ADME. The conditions noted are these: probe cocktail of CYP probe substrates, read-out: Activity. In a few lines: as §1

Series [7] deals with CYP2C9 (Homo sapiens, UniProt P11712). The series can be described thus: Time dependent inhibition of CYP2C9 in human liver microsomes assessed as enzyme remaining activity using cocktail of probe CYP as substrate at 50 uM. The conditions noted are these: probe cocktail of CYP probe substrates, read-out: Activity. The class given is ADME. In a few lines:
as §1

Series [8] can be described thus: Cmax in CAnN.Cg-Foxnlnu/CrlCrlj mouse plasma at 100 mg/kg, po single dose measured up to 24 hrs by liquid chromatography tandem mass spectrometry. The class given is ADME, organism-based. More on the design: route oral, dose 100 mg/kg, time <=24.
A short description of series [9]: Tmax in CAnN.Cg-Foxnlnu/CrlCrlj mouse plasma at 25 mg/kg, po single dose measured up to 24 hrs by liquid chromatography tandem mass spectrometry. The class given is ADME, organism-based.
A short description of series [10]: AUC (0 to 24 hrs) in CAnN.Cg-Foxnlnu/CrlCrlj mouse plasma at 25 mg/kg, po single dose measured up to 24 hrs by liquid chromatography tandem mass spectrometry. The class given is ADME, organism-based. Set-up: route oral, dose 25 mg/kg, time <=24.
Series [11] is described as follows: AUC (0 to 24 hrs) in CAnN.Cg-Foxnlnu/CrlCrlj mouse plasma at 100 mg/kg, po single dose measured up to 24 hrs by liquid chromatography tandem mass spectrometry. Format: ADME, organism-based. More on the design: route oral, dose 100 mg/kg, time <=24.

Chain of CYP2C9 (P11712 whole entry): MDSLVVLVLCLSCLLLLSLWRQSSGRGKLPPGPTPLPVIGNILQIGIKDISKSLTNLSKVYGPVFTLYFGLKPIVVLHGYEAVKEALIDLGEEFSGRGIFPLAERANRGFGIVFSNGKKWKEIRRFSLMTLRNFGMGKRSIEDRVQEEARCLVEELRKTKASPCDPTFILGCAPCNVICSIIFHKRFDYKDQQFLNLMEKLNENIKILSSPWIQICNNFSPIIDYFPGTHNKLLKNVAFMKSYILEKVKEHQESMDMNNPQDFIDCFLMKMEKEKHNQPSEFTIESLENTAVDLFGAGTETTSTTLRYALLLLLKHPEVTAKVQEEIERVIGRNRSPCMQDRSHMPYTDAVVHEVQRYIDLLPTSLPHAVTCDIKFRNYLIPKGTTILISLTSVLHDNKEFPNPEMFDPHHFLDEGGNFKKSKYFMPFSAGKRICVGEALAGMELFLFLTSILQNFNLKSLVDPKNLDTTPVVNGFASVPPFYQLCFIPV

Turning to `Cc1ccc(-n2c(=O)c(C(=O)Nc3ccc(Oc4ncnc5c4CCN(CC4CCN(C)CC4)C5)c(F)c3)cn(C3CCCC3)c2=O)nc1`, in series [1], the Ratio IC50 worked out at 37. Besides, in series [2], the IC50 was determined as 28 nM. Besides, the Papp in series [3] was 0.91 ×10⁻⁶ cm/s. For the same molecule, the remaining at 0.5 h, 0.1 µM in series [4] amounted to 99%. Besides, the activity at 50 µM in [5] came out at 82%; in series [6], 84%; in series [7] it was 87%. The same molecule registered a Cmax in series [8] of 10900 ng/mL. Also, the Tmax in [9] was 2 h. The AUC(0-t) in series [10] stood at 22900 ng·h/mL; in series [11], 110000 ng·h/mL.
